Measurements from different studies.
Lines come from different studies, so protocols differ.

Structure (SMILES)	host	medium	route	dose	setting	Cmax
COc1cc(C(=O)c2nc(-c3cccc4[nH]ccc34)c[nH]2)cc(OC)c1OC	male CD-1 mouse	plasma	intraperitoneal	15 mg/kg	–	1870 ng/mL
CC(C)=CCC[C@](C)(O[C@@H]1O[C@H](CO)[C@@H](O)[C@H](O)[C@H]1O)[C@H]1CC[C@]2(C)[C@@H]1[C@H](O)C[C@@H]1[C@@]3(C)CC[C@H](O)C(C)(C)[C@@H]3CC[C@]12C	mouse	plasma	oral	10 mg/kg	–	107 ng/mL
N=C(N)NCCC[C@H](NC(=O)[C@H](Cc1ccccc1)NC(=O)[C@H](CCC(N)=O)NC(=O)OCc1ccccc1)C(=O)c1nccs1	female C57BL/6 mouse	plasma	intravenous	5 mg/kg	–	3460 ng/mL
CC(C)[C@]12O[C@H]1[C@@H]1O[C@]13[C@]1(O[C@H]1C[C@H]1C4=C(CC[C@@]13C)C(=O)OC4)[C@@H]2O	SCID mouse	plasma	intravenous	0.6 mg/kg	–	1290 ng/mL
Cc1[nH]c(C)c(S(=O)(=O)Nc2ccc(S(F)(F)(F)(F)F)cc2)c1C(=O)N1CCC(F)(F)C1	mouse	plasma	intraperitoneal	40 mg/kg	–	31 µM
C[C@@H](O)[C@@H]1NC(=O)CNC(=O)[C@H](Cc2c[nH]cn2)NC(=O)[C@H](Cc2c[nH]c3ccccc23)NC(=O)[C@H](CC(N)=O)NC(=O)CNC(=O)C[C@@H](C(=O)N[C@@H](Cc2c[nH]c3ccccc23)C(=O)N[C@@H](Cc2ccccc2)C(=O)N[C@@H](Cc2ccccc2)C(=O)N[C@@H](CC(N)=O)C(=O)N[C@@H](Cc2ccc(O)cc2)C(=O)N[C@@H](Cc2ccc(O)cc2)C(=O)N[C@@H](Cc2c[nH]c3ccccc23)C(=O)O)NC(=O)[C@@H]2CCCN2C(=O)[C@H](CO)NC1=O	mouse	plasma	intravenous	3 mg/kg	–	11400 ng/mL
CCOC(=O)c1c(NC(=O)CNC(C)C)sc2c1CCCCC2	male mouse	brain	intraperitoneal	100 mg/kg	single dose	15800 ng/g
O=C1CCC(N2Cc3c(ccc4c3OCC43CCN(Cc4ccccc4)CC3)C2=O)C(=O)N1 (centres unmarked)	male CD-1 mouse	plasma	intravenous	1 mg/kg	–	299 ng/mL
